MrgX1 ag – activates human MrgX1 receptor signaling; Q96LB2; 310,000 tested, 0.44% active; MrgX1-HEK293 cells, Fluo-4 calcium fluorescence, agonist mode; hits give high values; B-score at 10 µM;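 active = calcium response B-score plate-corrected fluorescence ratio at least 3 library SD, with starting fluorescence B-score inside 5 SD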
Target sequence (Q96LB2 whole entry, looked up): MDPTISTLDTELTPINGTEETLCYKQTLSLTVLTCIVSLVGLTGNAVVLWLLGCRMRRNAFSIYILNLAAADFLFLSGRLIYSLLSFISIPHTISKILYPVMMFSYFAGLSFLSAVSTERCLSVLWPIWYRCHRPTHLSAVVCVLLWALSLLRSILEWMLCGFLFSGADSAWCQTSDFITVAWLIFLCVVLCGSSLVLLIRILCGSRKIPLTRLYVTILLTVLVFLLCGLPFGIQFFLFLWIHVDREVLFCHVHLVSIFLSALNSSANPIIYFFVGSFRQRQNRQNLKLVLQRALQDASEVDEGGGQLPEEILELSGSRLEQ
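Assay system: stable human MrgX1 HEK293 cell line. Quantity: 15,000 cells per well. Schedule: cells plated overnight, dye loaded 0.5 h 37 °C, 0.5 h room temperature. Detection: Fluo-4 NW calcium-flux fluorescence, kinetic read. Read-out basis: peak-minus-minimum fluorescence over baseline, converted to B scores. Control set: positive and negative control wells on each plate.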
MrgX1 allo act – allosterically activates human MrgX1 receptor signaling; MrgX1-HEK293, Fluo-4 calcium flux, FDSS; hits give high values; B-score at 10 µM; 310,000 tested, 0.63% active; AID 588675;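 active = plate-corrected calcium response at least 3 library SD above typical, normal starting fluorescence, not activating the receptor alone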;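 also: compound read alongside a low EC10 to EC30 dose of BAM8-22 agonist; peak minus trough fluorescence over baseline measured at the second addition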
RGS4 act – potentiators or activators of RGS4; HEK293 M3R/inducible RGS4, carbachol calcium flux Fluo4; hits give low values; B-score at 10 µM; 310,000 tested, 0.92% active; AID 463111;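 active = B-score of the integrated calcium signal more than 4 SD below the library mean, with starting fluorescence not abnormally high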;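 also: negative B-score means reduced calcium response which marks RGS4 activation or potentiation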
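Test system: HEK293 cells with stable M3R and inducible RGS4; also added: carbachol at ECmax as muscarinic agonist stimulus; schedule: dye loading 30 min 37 °C, buffer rest 30 min RT; technique: kinetic calcium fluorescence imaging with Fluo4-AM dye, 2 µM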
RGS4 block – inhibitors of human RGS4 | B-score at 10 µM | HEK293 M3R/RGS4 inducible, Fluo-4 calcium flux; hits give high values; triggered by carbachol at its EC20 | 310,000 tested, 0.45% active;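 active = B-score, a plate-corrected calcium signal, over three deviations above library mean, with baseline fluorescence within five deviations of library mean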;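 also: RGS4 expression induced by doxycycline in cells with stable M3 receptor; B-score is computed from the integrated fluorescence ratio over baseline after carbachol; higher B-score means a larger calcium signal and so more RGS4 inhibition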
Target sequence (P49798 whole entry, looked up): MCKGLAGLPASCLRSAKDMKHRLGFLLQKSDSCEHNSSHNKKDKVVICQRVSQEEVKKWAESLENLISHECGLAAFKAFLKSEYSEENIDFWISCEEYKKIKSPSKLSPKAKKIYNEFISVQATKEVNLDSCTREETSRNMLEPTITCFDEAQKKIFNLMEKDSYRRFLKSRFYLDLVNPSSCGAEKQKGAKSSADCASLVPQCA
MrgX1 antag – blocks BAM8-22 activation of human MrgX1 receptor; Q96LB2; MRGX1-HEK293 calcium flux, Fluo-4, BAM8-22 antagonism; hits give low values; B-score at 10 µM; 310,000 tested, 1.3% active; AID 588676;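 active = calcium-response B-score plate-corrected more than 3 library SD below zero, starting fluorescence within 5 deviations, no agonist response on first addition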;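 also: peak minus trough fluorescence over baseline after final BAM8-22 challenge near maximal dose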
MrgX1 antag conf – confirmation of human MrgX1 receptor antagonists | AID 602420 | MrgX1-HEK293, BAM8-22 calcium flux, Fluo-4; hits give low values | shares compounds with MrgX1 antag | 2,300 tested, 19% active | remaining BAM8-22 calcium response % of control (hits give low values), % at 10 µM;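 active = remaining agonist calcium response no higher than 100% minus 3 SD of agonist-only control wells, with starting fluorescence near control levels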;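 also: agonist BAM8-22 given at a near maximal EC90 to ECmax level; peak minus minimum fluorescence divided by baseline after agonist addition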
HEK293 Ca flux – activity in parental HEK293 cells lacking MrgX1; fluorescence ratio F(max-min)/F0 at 10 µM; shares compounds with MrgX1 antag; Fluo-4 calcium fluorescence, FDSS; 4,000 tested, 2% active; AID 624111;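 active = duplicate-averaged calcium fluorescence ratio at least three times the standard deviation of buffer wells, a nonspecific response in parental cells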
HEK293 Ca counter – MrgX1 allosteric activator counter-screen hit in parental HEK293 cells; shares compounds with MrgX1 antag; fluorescence ratio F(max-min)/F0 at 10 µM; 4,000 tested, 0.4% active; AID 624114; parental HEK293 calcium flux, Fluo-4 fluorescence ratio; hits give high values;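 active = calcium fluorescence ratio, averaged over duplicates, at least 3 SD of the buffer-well ratio, meaning a nonspecific response in receptor-free cells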;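 also: untransfected parental HEK293 lacking MrgX1 used as counterscreen for MrgX1 allosteric activators; fluorescence change taken during the second addition on a kinetic imager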
HEK293 Ca cntr2 – counter-screen for MrgX1 activators: effect in parental HEK293 cells; AID 624115; 4,000 tested, 8.7% active; shares compounds with MrgX1 antag; Fluo-4 calcium fluorescence (FDSS); hits give high values; fluorescence ratio F(max-min)/F0 at 10 µM;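 active = calcium fluorescence ratio at least three times the spread of buffer wells, meaning a non-specific response in parental cells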
Active calls of the source: *; i = inactive; . = no result shown. A selection: hits, their analogues and other compounds. The true share with any hit is near 3.5%.

SMILES	MrgX1 ag	MrgX1 allo act	RGS4 act	RGS4 block	MrgX1 antag	MrgX1 antag conf	HEK293 Ca flux	HEK293 Ca counter	HEK293 Ca cntr2
Cc1cccc(N2CCN(C(=O)C3CCC(=O)N(Cc4ccccc4F)C3)CC2)c1C (stereo not given)	i	i	i	i	i	.	.	.	.
Cc1cc(NS(=O)(=O)c2ccc(NC(=O)CSc3nc4ncc(Br)cc4[nH]3)cc2)nc(C)n1	i	i	i	i	i	.	.	.	.
Cn1nc(C(=O)NCCCN2CCCCC2)c2c1-c1ccccc1SC2	i	i	i	i	i	.	.	.	.
COc1cc(OC)nc(NC(=O)NS(=O)(=O)c2ccc(OC(F)(F)F)cc2)n1	i	i	i	i	i	.	.	.	.
CC(C)C(NC(=O)c1c(F)cccc1F)C(=O)NCCc1ccc(S(N)(=O)=O)cc1 (stereo not given)	i	i	i	i	i	.	.	.	.
CCN(CC)C(=O)CSc1nc(OC)cc(=O)[nH]1	i	i	i	i	-9.5*	i	i	i	53*
COc1ccccc1N(C)S(=O)(=O)c1ccc(C(=O)OCC(=O)c2c[nH]c3ccccc23)cc1	i	i	i	i	i	.	.	.	.
Cc1cc(=O)[nH]c(N2CCN(Cc3ccccc3)CC2)n1	i	i	i	i	i	.	.	.	.
COC(=O)CSc1nnc(-c2ccc(NS(=O)(=O)c3ccccc3)cc2)o1	i	i	i	i	i	.	.	.	.
Nn1c(SCC(=O)N2CCOCC2)nnc1-c1ccccc1Cl	i	i	i	i	-6.2*	74%*	i	i	i
Cc1nn(C)cc1CN(C)C(=O)c1nn2c(c1Cl)NC(c1cccs1)CC2C(F)(F)F (stereo not given)	i	i	i	i	-5*	74%*	i	i	i
Cc1cccc(N(C)c2cc(C)nc3nc(C)nn23)c1	i	i	i	i	i	.	.	.	.
CCN(CC)CCOC(=O)C1(c2ccc(OC)c(OC)c2)CCCC1	i	i	i	i	i	.	.	.	.
Cc1sc(NC(=O)c2oc3ccccc3c2C)c(C#N)c1C	i	i	i	i	i	.	.	.	.
Cc1c(OC(C)C(=O)NCCCN2CCOCC2)ccc2c3c(c(=O)oc12)CCC3 (stereo not given)	i	i	i	i	i	.	.	.	.
Cc1ccc(S(=O)(=O)N2CCN(C(=O)c3sccc3-c3ccccc3)CC2)cc1	i	i	i	i	-5.4*	i	i	i	i
CC1CCN(C(=O)c2[nH]cnc2C(=O)N[C@@H](Cc2ccccc2)C(=O)OC(C)(C)C)CC1	i	i	i	i	-7*	i	i	i	i
O=C(O)/C=C\c1cccc(-n2nnnc2SCc2ccccc2F)c1	i	i	i	i	i	.	.	.	.
COc1ccc(N(CC(=O)NCc2ccccc2)S(=O)(=O)c2c(C)nn(C)c2C)cc1	i	i	i	i	-6.6*	i	i	i	i
CC1C(=O)NN=C1C(=O)N/N=C/c1cccs1 (stereo not given)	i	i	i	i	-11*	i	i	i	i
COCCn1c(N)c(Sc2ccc(Cl)cc2)c(=O)[nH]c1=O	i	i	i	i	i	.	.	.	.
CCCCCOC(=O)Cc1c(O)c2ccccc2[nH]c1=O	i	i	i	i	-7.9*	i	i	i	i
CCN(CC)CCN(Cc1cc2cc3c(cc2[nH]c1=O)OCO3)C(=S)NCCCOC	i	i	i	i	i	.	.	.	.
COc1ccccc1CNC(=O)COc1cc2c(c3oc(=O)cc(C)c13)CCC(C)(C)O2	i	i	i	i	-7.6*	62%*	i	i	i
Cc1ccc(NC(=S)Nc2ccc(Br)cc2)cc1	i	i	i	i	-5.8*	59%*	i	i	i
SMILES	MrgX1 ag	MrgX1 allo act	RGS4 act	RGS4 block	MrgX1 antag	MrgX1 antag conf	HEK293 Ca flux	HEK293 Ca counter	HEK293 Ca cntr2
Cc1ccc(NC(=O)Nc2nnc(-c3ccncc3)s2)cc1C	i	i	i	i	-6.1*	64%*	i	i	i
CCC(=O)Nc1ccc2c(c1)nc1n2CCN(CCOC)C1	i	i	i	i	i	.	.	.	.
Cc1cccc(C)c1NC(=O)CSc1ncnc2nc[nH]c12	i	i	i	i	-4.7*	i	i	i	i
O=C(CCN1C(=O)c2ccccc2C1=O)Nc1sc2c(c1C(=O)NCc1ccco1)CCCC2	i	i	i	i	-4.9*	i	i	i	i
CN(C(=O)CSc1nnc(-c2ccccc2)o1)c1c(N)n(Cc2ccccc2)c(=O)[nH]c1=O	i	i	i	i	i	.	.	.	.
COc1ccc(CCN2C(=O)CC(N3CCN(S(=O)(=O)c4ccccc4)CC3)C2=O)cc1OC (stereo not given)	i	i	i	i	i	.	.	.	.
Cc1ccc(C2=NC(C)(C)N=C2SCC(=O)Nc2ccc(Cl)cc2)cc1	i	i	i	i	-5.7*	i	i	i	i
N/C(Cc1ccc(Cl)c(Cl)c1)=N\OC(=O)c1cccs1	i	i	i	i	i	.	.	.	.
CNS(=O)(=O)c1ccc(NC(=O)c2ccccn2)cc1	i	i	i	i	i	.	.	.	.
CCOC(=O)C1=C(O)CSC1=Nc1ccc(C)cc1	i	i	i	i	-5.7*	i	i	i	i
CCN1CCN(/C=N/c2nc3c(s2)CCCC3)CC1	i	i	i	i	-4.5*	i	i	i	i
CN(C)c1ccnc2sc3c(=O)n(-c4ccccc4)cnc3c12	i	i	i	i	-4.6*	i	i	i	i

Screening data (PubChem)
